According to ChEMBL document CHEMBL1132194, “Synthesis and dopamine receptor modulating activity of novel peptidomimetics of L-prolyl-L-leucyl-glycinamide featuring alpha,alpha-disubstituted amino acids” (1999):
Where a SMILES comes first, the peptide text is derived from it. [ ]: non-standard residue; d: D form. Ac6c = NC1(C(=O)O)CCCCC1; Ac5c = NC1(C(=O)O)CCCC1; Deg = CCC(N)(CC)C(=O)O; Ac3c = NC1(C(=O)O)CC1

Columns and labels:
Format in all cases: functional
Rattus norvegicus [1] = assay: Effect (PLG inhibitor) on apomorphine-Induced rotational behavior in rats at a dose of 0.10 ug/Kg
Procedure, shortened: (§1)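 Rats carrying unilateral 6-hydroxydopamine lesions of the substantia nigra; test compound given ip, then apomorphine 0.25 mg/kg ip. Contralateral rotations counted over 10 min and expressed as percentage change from control rotational response; n = 5 per group; significance versus respective control group (p < 0.05, p < 0.01).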

Rattus norvegicus [2] = assay: Effect (PLG inhibitor) on apomorphine-Induced rotational behavior in rats at a dose of 10.0 ug/Kg; procedure, shortened: as §1
Rattus norvegicus [3] = assay: Effect (PLG inhibitor) on apomorphine-Induced rotational behavior in rats at a dose of 1.0 ug/Kg; procedure, shortened: as §1
Rattus norvegicus [4] = assay: Effect (PLG inhibitor) on apomorphine-Induced rotational behavior in rats at a dose of 0.01 ug/Kg; procedure, shortened: as §1

| Compound | Change (Rattus norvegicus [1]) | Change (Rattus norvegicus [2]) | Change (Rattus norvegicus [3]) | Change (Rattus norvegicus [4]) |
| --- | --- | --- | --- | --- |
| NC(=O)CN1CC[C@@H](NC(=O)[C@@H]2CCCN2)C1=O | 20% | 191% | 75% |  |
| NC(=O)C1(N2CC[C@@H](NC(=O)[C@@H]3CCCN3)C2=O)CCCCC1 | 1% | -2% | 19% | 7% |
| CCC(CC)(C(N)=O)N1CC[C@@H](NC(=O)[C@@H]2CCCN2)C1=O | -3% | 8% | 17% | 2% |
| NC(=O)C1(N2CC[C@@H](NC(=O)[C@@H]3CCCN3)C2=O)CCCC1 | -5% | -4% | 19% | 4% |
| NC(=O)C1(N2CC[C@@H](NC(=O)[C@@H]3CCCN3)C2=O)CC1 | 10% | 4% | -8% | -6% |
| CC(C)C[C@H](NC(=O)[C@@H]1CCCN1)C(=O)NC1(C(N)=O)CC1 (H-Pro-Leu-[Ac3c]-NH2) | 18% | -7% | 8% | 15% |
| CC(C)C[C@H](NC(=O)[C@@H]1CCCN1)C(=O)NC1(C(N)=O)CCCC1 (H-Pro-Leu-[Ac5c]-NH2) | -1% | -26% | 5% | -15% |
| CC(C)C[C@H](NC(=O)[C@@H]1CCCN1)C(=O)NC1(C(N)=O)CCCCC1 (H-Pro-Leu-[Ac6c]-NH2) | 14% | -25% | -2% | -2% |
| CCC(CC)(NC(=O)[C@H](CC(C)C)NC(=O)[C@@H]1CCCN1)C(N)=O (H-Pro-Leu-[Deg]-NH2) | 31% | 1% | 56% | 6% |
